In the M2OR odorant receptor database:

What follows are compounds tested against T1, OR1G1 (Homo sapiens) (UniProt P47890). Settings: stereoisomer not certain.
T1 sequence (whole entry): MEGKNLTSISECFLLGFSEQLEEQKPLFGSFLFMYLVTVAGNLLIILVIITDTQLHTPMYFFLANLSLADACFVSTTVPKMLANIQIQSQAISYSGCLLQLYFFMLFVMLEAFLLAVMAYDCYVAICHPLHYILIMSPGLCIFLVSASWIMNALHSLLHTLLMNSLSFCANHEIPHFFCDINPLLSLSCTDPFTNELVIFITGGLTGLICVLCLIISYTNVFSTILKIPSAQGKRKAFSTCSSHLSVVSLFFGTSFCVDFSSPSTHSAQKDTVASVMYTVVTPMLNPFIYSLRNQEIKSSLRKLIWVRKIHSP
Summary of the method: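 Assay methods differ from source to source, frequently being transient luciferase assays in mammalian cell lines. For each receptor–molecule pair, the label responsive (active) applies when the original authors judged the measured signal statistically different from baseline, and non-responsive (inactive) applies otherwise.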

SMILES | odorant receptor agonist call
CC(=O)C(C)O (centres undefined) | active
CCCCCCC1CCC(=O)O1 (centres undefined) | active
CC(=O)CCC=C(C)C | inactive
c1ccc2[nH]ccc2c1 | inactive
CCCC(=O)SC | active
CCCCCCCCC(=O)O | active
COc1ccccc1 | inactive
CC(C)=CCCC(C)=CC#N | inactive
O=c1ccc2ccccc2o1 | active
CCCCCCCCCC(=O)OC | active
CCCCCCCCCC(=O)[O-].[H+] | active
COc1ccc(C)cc1 | inactive
CCOC(=O)C(C)C | inactive
CC(C)(C)C1CCCCC1OCCCCO (centres undefined) | inactive
CCCCCCC(C)=O | inactive
CC(=O)OCc1ccccc1 | inactive
Cc1ccc(C(C)C)c(O)c1 | active

SMILES | odorant receptor agonist call
c1ccc2ncccc2c1 | active
CC(=O)C=CC1=C(C)CCCC1(C)C | inactive
CC(CC=O)c1ccc(C(C)(C)C)cc1 (centres undefined) | inactive
CCCCCCC(C)O (centres undefined) | active
CC(C)=CCCC(C)CC=O (centres undefined) | active
CCCCCCCCCCO | active
CCCCCC(=O)OC | inactive
Cc1occc(=O)c1O | active
C=CCOC(=O)COCCC(C)C | inactive
CCCCCCCC(=O)OC | active
CCCCCCCC(=O)OCC | active
CC(=O)OCCC(C)C | active
CCCCCCCCC(=O)OC | active
CCCCCCCCCCCC(=O)O | inactive
CCCCCCCCC(C)=O | inactive
CC12CCC(CC1=O)C2(C)C (centres undefined) | active
CCCC(=O)OCC | active
